The results in this text go back to ChEMBL document CHEMBL1795205, “The new 5- or 6-azapyrimidine and cyanuric acid derivatives of l-ascorbic acid bearing the free C-5 hydroxy or C-4 amino group at the ethylenic spacer: CD-spectral absolute configuration determination and biological activity evaluations” (Eur J Med Chem, 2011).

The subject of one test is WI-38. Description: Cytotoxicity against human WI38 cells assessed as inhibition of cell proliferation after 72 hrs by MTT assay. The test is classed as cell-based. Conditions: WI-38, 72 h. The essentials:
(§1)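 Monolayer cells grown in DMEM with 10% FBS were seeded on day 0 at 3000–6000 cells/well, set by each line's doubling time. Agents were added the next step in five 10-fold dilutions (0.01–100) for 72 h, with DMSO ≤0.1% and a solvent control. MTT absorbance was converted to percentage growth versus untreated wells on the same plate. Where all PGs exceeded 50, the top concentration was reported as ">". ANOVA/Tukey, p<0.05.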
(In general: Tetrazolium assays rely on reduction of a dye to a coloured formazan, in cell work by metabolically active cells.)

A further test has as its system MCF7. Description: Cytostatic activity against human MCF7 cells assessed as inhibition of cell proliferation after 72 hrs by MTT assay. The test is classed as functional, cell-based. Conditions: MCF7, 72 h. The essentials: as §1
Another test has as its system HepG2. Description: Cytostatic activity against human HepG2 cells assessed as inhibition of cell proliferation after 72 hrs by MTT assay. The test is classed as functional, cell-based. Conditions: HepG2, 72 h. The essentials:
as §1

A further test relates to HeLa. Description: Cytostatic activity against human HeLa cells assessed as inhibition of cell proliferation after 72 hrs by MTT assay. Type of test: functional, cell-based. The gist of the method: as §1
The next test deals with MIA PaCa-2. Put plainly: Cytostatic activity against human MIAPaCa2 cells assessed as inhibition of cell proliferation after 72 hrs by MTT assay. As to conditions: MIA PaCa-2, 72 h. Type of test: functional, cell-based. The gist of the method: as §1
The test system of the next test is SW-620. Put plainly: Cytostatic activity against human SW620 cells assessed as inhibition of cell proliferation after 72 hrs by MTT assay. Type of test: functional, cell-based. Conditions: SW-620, 72 h. The essentials:
as §1

As to `Nc1ccn(CCC2(N)OC(=O)C(OCc3ccccc3)=C2OCc2ccccc2)c(=O)n1` (racemic), the IC50 in the test with WI-38 was 88.9 µM; in the test with MCF7, 32 µM; in the test with HepG2, more than 100 µM; in the test with HeLa, more than 100 µM; in the test on MIA PaCa-2, more than 100 µM; in the test on SW-620 it was more than 100 µM.
For `NC1(CCn2c(=O)[nH]c(=O)[nH]c2=O)OC(=O)C(OCc2ccccc2)=C1OCc1ccccc1` (racemic), the IC50 with WI-38 is more than 100 µM; with MCF7, 84.9 µM; in the test with HepG2, more than 100 µM; in the test with HeLa, 77.1 µM; with MIA PaCa-2, more than 100 µM; with SW-620 it was more than 100 µM.
As to `Nc1ccn(C[C@H](O)[C@H]2OC(=O)C(OCc3ccccc3)=C2OCc2ccccc2)c(=O)n1`, the concentration for half-maximal inhibition (IC50) is 53.9 µM in the test with WI-38; 7.34 µM with MCF7; 44.3 µM with HepG2; more than 100 µM in the test on HeLa; more than 100 µM in the test on MIA PaCa-2; more than 100 µM with SW-620.
In the case of `O=C1O/C(=C\Cn2c(=O)[nH]c(=O)[nH]c2=O)C(OCc2ccccc2)=C1OCc1ccccc1`, the IC50 in the test on MCF7 is 17.8 µM; in the test with HepG2, 44.8 µM; with HeLa, more than 100 µM; in the test with MIA PaCa-2, 37.9 µM; in the test with SW-620, more than 100 µM.
Turning to `O=C1O/C(=C\Cn2c(=O)[nH]c(=O)[nH]c2=O)C(O)=C1O`, the IC50 is 35.3 µM in the test with WI-38; more than 100 µM with MCF7; more than 100 µM with HepG2; more than 100 µM in the test on HeLa; more than 100 µM in the test on MIA PaCa-2; more than 100 µM in the test on SW-620.
For the compound `O=C1O[C@H]([C@@H](O)Cn2ccc(NC(=O)c3ccccc3)nc2=O)C(OCc2ccccc2)=C1OCc1ccccc1`, the IC50 in the test with WI-38 was 8.82 µM; in the test with MCF7, 4.79 µM; with HepG2 it was 62.2 µM; with HeLa, 35.9 µM; with MIA PaCa-2, more than 100 µM; in the test on SW-620, more than 100 µM.
As to `NC1(CCn2ncc(=O)[nH]c2=O)OC(=O)C(OCc2ccccc2)=C1OCc1ccccc1` (racemic), the IC50 in the test on WI-38, with MCF7, in the test on HepG2, in the test on HeLa, in the test with MIA PaCa-2 and in the test with SW-620 was more than 100 µM in each case.
Turning to `O=C1O/C(=C\Cn2ncc(=O)[nH]c2=O)C(OCc2ccccc2)=C1OCc1ccccc1`, the IC50 came to 24.6 µM with WI-38; 3.77 µM in the test with MCF7; 41.3 µM with HepG2; 45 µM in the test with HeLa; 20.4 µM in the test with MIA PaCa-2; 36.5 µM with SW-620.
Take `Nc1ncn(C[C@H](O)[C@H]2OC(=O)C(OCc3ccccc3)=C2OCc2ccccc2)c(=O)n1`: the IC50 was more than 100 µM with WI-38; 73.8 µM with MCF7; more than 100 µM in the test with HepG2; more than 100 µM in the test on HeLa; 71.7 µM in the test on MIA PaCa-2; more than 100 µM in the test on SW-620.
`NC1(CCn2cc(F)c(=O)[nH]c2=O)OC(=O)C(OCc2ccccc2)=C1OCc1ccccc1` (racemic): the IC50 was 36.2 µM with WI-38; 20.9 µM in the test with MCF7; 42.8 µM in the test on HepG2; more than 100 µM with HeLa; more than 100 µM in the test on MIA PaCa-2; more than 100 µM with SW-620.
On to `Nc1ncn(CCC2(N)OC(=O)C(OCc3ccccc3)=C2OCc2ccccc2)c(=O)n1` (racemic), for which the IC50 in the test on WI-38, with MCF7, in the test with HepG2, with HeLa, in the test on MIA PaCa-2 and with SW-620 was more than 100 µM each time.
For `O=C1O[C@H]([C@@H](O)Cn2c(=O)[nH]c(=O)[nH]c2=O)C(OCc2ccccc2)=C1OCc1ccccc1`, the IC50 in the test on WI-38, in the test on MCF7, in the test on HepG2, with HeLa, in the test with MIA PaCa-2 and with SW-620 was more than 100 µM each time.
Take `Nc1ncn(C/C=C2\OC(=O)C(O)=C2OCc2ccccc2)c(=O)n1`: the IC50 in the test with WI-38, in the test with MCF7, in the test on HepG2, with HeLa, in the test with MIA PaCa-2 and in the test with SW-620 was more than 100 µM in each case.
Turning to `NC1(CCn2ccc(=O)[nH]c2=O)OC(=O)C(OCc2ccccc2)=C1OCc1ccccc1` (racemic), the IC50 in the test on WI-38, with MCF7, with HepG2, in the test with HeLa, in the test on MIA PaCa-2 and in the test on SW-620 was more than 100 µM in each case.
For `Cc1cn(CCC2(N)OC(=O)C(OCc3ccccc3)=C2OCc2ccccc2)c(=O)[nH]c1=O` (racemic), the IC50 with WI-38 is more than 100 µM; with MCF7 it was 80.4 µM; in the test on HepG2, more than 100 µM; in the test with HeLa it was more than 100 µM; in the test with MIA PaCa-2 it was more than 100 µM; with SW-620, more than 100 µM.

One may read the IC50 as the concentration needed to halve the response being measured.
